From PMC9660540 (Clinical Cancer Research, 2022)

Columns and labels:
[1] = Causally related adverse events, phase Ia/Ib study in patients with solid tumors; assay type: in vivo, human
How it was run: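 Expansion cohorts received nanosuspension at 100 mg once daily. The safety set was all patients given ≥1 dose, classified by the treatment actually received. Treatment was delayed or reduced for grade ≥3 or clinically significant nonhematologic toxicity.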

[2] = tested on: colorectal cancer (IO-naïve); test: Tumor response; assay type: in vivo, human

Cc1cc(-c2nnc(N)nc2-c2ccc(F)cc2)cc(Cl)n1 [AZD4635]
12.9%: Treatment-related AEs of grade 3 or greater severity, patients ([1]; all tumor cohorts)
3 (4.6) n (%): Causally related AE grade ≥3: Anemia ([1]; mCRPC IO-naïve)
6 (4.1) n (%): Causally related AE grade ≥3: Fatigue ([1]; Total)
0 n (%): Causally related AE grade ≥3: Abdominal pain ([1]; Other Post-IO) | Causally related AE grade ≥3: Arthralgia ([1]; Other Post-IO) | Causally related AE grade ≥3: Blood creatinine increased ([1]; Other Post-IO) | Causally related AE grade ≥3: CRP increased ([1]; Other Post-IO) | Causally related AE grade ≥3: Dermatitis psoriasiform ([1]; Other Post-IO) | Causally related AE grade ≥3: Diarrhea ([1]; Other Post-IO) | Causally related AE grade ≥3: Dizziness ([1]; Other Post-IO) | Causally related AE grade ≥3: Headache ([1]; Other Post-IO) | Causally related AE grade ≥3: Hyperglycemia ([1]; Other Post-IO) | Causally related AE grade ≥3: Hypertension ([1]; Other Post-IO) | Causally related AE grade ≥3: Hypophosphatemia ([1]; Other Post-IO) | Causally related AE grade ≥3: Insomnia ([1]; Other Post-IO) | Causally related AE grade ≥3: Lipase increased ([1]; Other Post-IO) | Causally related AE grade ≥3: Myositis ([1]; Other Post-IO) | Causally related AE grade ≥3: Nausea ([1]; Other Post-IO) | Causally related AE grade ≥3: Neutrophil count decreased ([1]; Other Post-IO) | Causally related AE grade ≥3: Obliterative bronchiolitis ([1]; Other Post-IO) | Causally related AE grade ≥3: Rash ([1]; Other Post-IO) | Causally related AE grade ≥3: Sudden death ([1]; Other Post-IO) | Causally related AE grade ≥3: Type I diabetes mellitus ([1]; Other Post-IO) | Causally related AE grade ≥3: Vomiting ([1]; Other Post-IO) | Causally related AE grade ≥3: ALT increased ([1]; Total) | Causally related AE grade ≥3: Blood creatinine increased ([1]; Total) | Causally related AE grade ≥3: Dermatitis psoriasiform ([1]; Total) | Causally related AE grade ≥3: Dizziness ([1]; Total) | Causally related AE grade ≥3: Hyperglycemia ([1]; Total) | Causally related AE grade ≥3: Hypophosphatemia ([1]; Total) | Causally related AE grade ≥3: Lipase increased ([1]; Total) | Causally related AE grade ≥3: Myositis ([1]; Total) | Causally related AE grade ≥3: Neutrophil count decreased ([1]; Total) | Causally related AE grade ≥3: Obliterative bronchiolitis ([1]; Total) | Causally related AE grade ≥3: Rash ([1]; Total) | Causally related AE grade ≥3: Type I diabetes mellitus ([1]; Total) | Causally related AE grade ≥3: ALT increased ([1]; mCRPC IO-naïve) | Causally related AE grade ≥3: Blood creatinine increased ([1]; mCRPC IO-naïve) | Causally related AE grade ≥3: Dermatitis psoriasiform ([1]; mCRPC IO-naïve) | Causally related AE grade ≥3: Diarrhea ([1]; mCRPC IO-naïve) | Causally related AE grade ≥3: Dizziness ([1]; mCRPC IO-naïve) | Causally related AE grade ≥3: Dyspnea ([1]; mCRPC IO-naïve) | Causally related AE grade ≥3: Hyperglycemia ([1]; mCRPC IO-naïve) | Causally related AE grade ≥3: Hypertension ([1]; mCRPC IO-naïve) | Causally related AE grade ≥3: Hypophosphatemia ([1]; mCRPC IO-naïve) | Causally related AE grade ≥3: Lipase increased ([1]; mCRPC IO-naïve) | Causally related AE grade ≥3: Lymphocyte count decreased ([1]; mCRPC IO-naïve) | Causally related AE grade ≥3: Myositis ([1]; mCRPC IO-naïve) | Causally related AE grade ≥3: Neutrophil count decreased ([1]; mCRPC IO-naïve) | Causally related AE grade ≥3: Obliterative bronchiolitis ([1]; mCRPC IO-naïve) | Causally related AE grade ≥3: Rash ([1]; mCRPC IO-naïve) | Causally related AE grade ≥3: Sudden death ([1]; mCRPC IO-naïve) | Causally related AE grade ≥3: Type I diabetes mellitus ([1]; mCRPC IO-naïve)
19 (12.9) n (%): ≥Grade 3 causally related AE ([1]; Total)
4 (2.7) n (%): Causally related AE grade ≥3: Anemia ([1]; Total)
1 (4.8) n (%): Causally related AE grade ≥3: Anemia ([1]; Other Post-IO) | Causally related AE grade ≥3: Dyspnea ([1]; Other Post-IO) | Causally related AE grade ≥3: Fatigue ([1]; Other Post-IO) | Causally related AE grade ≥3: Lymphocyte count decreased ([1]; Other Post-IO) | ≥Grade 3 causally related AE ([1]; Other Post-IO)
2 (1.4) n (%): Causally related AE grade ≥3: Abdominal pain ([1]; Total) | Causally related AE grade ≥3: Hypertension ([1]; Total) | Causally related AE grade ≥3: Vomiting ([1]; Total)
1 (0.7) n (%): Causally related AE grade ≥3: Arthralgia ([1]; Total) | Causally related AE grade ≥3: CRP increased ([1]; Total) | Causally related AE grade ≥3: Diarrhea ([1]; Total) | Causally related AE grade ≥3: Dyspnea ([1]; Total) | Causally related AE grade ≥3: Headache ([1]; Total) | Causally related AE grade ≥3: Insomnia ([1]; Total) | Causally related AE grade ≥3: Lymphocyte count decreased ([1]; Total) | Causally related AE grade ≥3: Nausea ([1]; Total) | Causally related AE grade ≥3: Sudden death ([1]; Total)
9 (45.0%) n (%): Best response of stable disease (SD) after a minimum of 2 cycles [2]
9 (13.8) n (%): ≥Grade 3 causally related AE ([1]; mCRPC IO-naïve)
well tolerated: Tolerability ([1]; monotherapy and in combination with durvalumab, all patients)
1 (1.5) n (%): Causally related AE grade ≥3: Abdominal pain ([1]; mCRPC IO-naïve) | Causally related AE grade ≥3: Arthralgia ([1]; mCRPC IO-naïve) | Causally related AE grade ≥3: CRP increased ([1]; mCRPC IO-naïve) | Causally related AE grade ≥3: Fatigue ([1]; mCRPC IO-naïve) | Causally related AE grade ≥3: Headache ([1]; mCRPC IO-naïve) | Causally related AE grade ≥3: Insomnia ([1]; mCRPC IO-naïve) | Causally related AE grade ≥3: Nausea ([1]; mCRPC IO-naïve) | Causally related AE grade ≥3: Vomiting ([1]; mCRPC IO-naïve)
